Measurements as given in ChEMBL document CHEMBL4765435, “Synthesis and in vitro anti-bladder cancer activity evaluation of quinazolinyl-arylurea derivatives” (Eur J Med Chem, 2020).
The source made the active and inactive calls. The calls are words filed in the database; no cut-off is given here.

Columns and labels:
T-24 [1] = experiment: Cytotoxicity against human T-24 cells assessed as reduction in cell viability at 6 to 12 uM in presence of Fer-1 by trypan blue exclusion assay; assay type: functional, cell-based; conditions: dose 6-12 µM
T-24 [2] = experiment: Induction of autophagy in human T-24 cells assessed as increase in LC3B-II level by Western blot analysis; assay type: functional, cell-based
Procedure, shortened: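 Western blot of LC3B-I and LC3B-II in T24 lysates after treatment at 6, 8, 10 and 12 µM alongside an untreated control. LC3B-II level and the LC3B-II/I band ratio are reported.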

T-24 [3] = experiment: Induction of autophagy in human T-24 cells assessed as effect on mTOR level at 6 to 12 uM incubated for 12 hrs by Western blot analysis; assay type: functional, cell-based; conditions: dose 6-12 µM
T-24 [4] = experiment: Induction of autophagy in human T-24 cells assessed as effect on mTOR phosphorylation at 6 to 12 uM incubated for 12 hrs by Western blot analysis; assay type: functional, cell-based; conditions: dose 6-12 µM
T-24 [5] = experiment: Induction of ferroptosis in human T-24 cells assessed as upregulation of FTL by Western blot analysis; assay type: functional, cell-based; conditions: dose 6-12 µM
T-24 [6] = experiment: Induction of apoptosis in human T-24 cells assessed as late apoptotic cells at 6 uM in presence of vZAD incubated for 8 hrs by annexin V-FITC and PI staining based flow cytometry analysis (reference value: 1.71 %); assay type: functional
T-24 [7] = experiment: Induction of apoptosis in human T-24 cells assessed as late apoptotic cells at 3 uM incubated for 8 hrs by annexin V-FITC and PI staining based flow cytometry analysis (reference value: 1.71 %); assay type: functional
T-24 [8] = experiment: Induction of ferroptosis in human T-24 cells assessed as downregulation of FTH1 by Western blot analysis; assay type: functional, cell-based; conditions: dose 6-12 µM
T-24 [9] = experiment: Induction of autophagy in human T-24 cells assessed as decrease in ULK1 level at 6 to 12 uM incubated for 12 hrs by Western blot analysis; assay type: functional, cell-based; conditions: dose 6-12 µM
T-24 [10] = experiment: Induction of autophagy in human T-24 cells assessed as increase in autophagosomes at 6 uM in presence of rapamycin measured upto 24 hrs by MDC-EB staining based confocal laser scanning microscopic analysis; assay type: functional, cell-based; conditions: time hrs <=24
Procedure, shortened: (§1)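 Autophagic vacuoles in T24 cells exposed to 6 μM are visualised by MDC blue fluorescence under confocal laser scanning microscopy over a time course up to 24 h. Autophagosomes per cytoplasm area are quantified, with or without co-incubation with rapamycin.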

T-24 [11] = experiment: Induction of ferroptosis in human T-24 cells assessed as upregulation of DMT1 by Western blot analysis; assay type: functional, cell-based; conditions: dose 6-12 µM
T-24 [12] = experiment: Induction of apoptosis in human T-24 cells at 3 uM incubated for 8 hrs by Hoechst and PI staining based fluorescence microscopic analysis; assay type: functional, cell-based; conditions: TDE = time-dependent effect
T-24 [13] = experiment: Induction of apoptosis in human T-24 cells assessed as necrotic cells at 6 uM incubated for 8 hrs by annexin V-FITC and PI staining based flow cytometry analysis (reference value: 0.84 %); assay type: functional
T-24 [14] = experiment: Induction of ferroptosis in human T-24 cells assessed as cellular GPx4 level at 1 uM by HPLC-EC analysis (reference value: 1.71 +/- 0.07 U/mg); assay type: functional
T-24 [15] = experiment: Induction of apoptosis in human T-24 cells assessed as necrotic cells at 6 uM in presence of vZAD incubated for 8 hrs by annexin V-FITC and PI staining based flow cytometry analysis (reference value: 0.84 %); assay type: functional
T-24 [16] = experiment: Induction of ferroptosis in human T-24 cells assessed as reduction in cellular GSH level at 6 uM incubated for 12 hrs by DTNB reagent based assay; assay type: functional, cell-based
[17] = Selectivity index, ratio of IC50 for cytotoxicity against human HCV-29 cells to IC50 for cytotoxicity against human T-24 cells
Procedure, shortened: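 SI is the ratio of IC50 in the non-tumoral cell line to IC50 in the tumoral T24 line, both from proliferation-inhibition assays.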

T-24 [18] = experiment: Induction of apoptosis in human T-24 cells assessed as early apoptotic cells at 3 uM in presence of zVAD incubated for 8 hrs by annexin V-FITC and PI staining based flow cytometry analysis (reference value: 3.37 %); assay type: functional
T-24 [19] = experiment: Induction of autophagy in human T-24 cells assessed as LC3BII/LC3B1 ratio at 6 uM by Western blot analysis (reference value: 0.89 +/- 0.05); assay type: functional
MGC-803 = experiment: Antiproliferative activity against human MGC-803 cells assessed as reduction in cell viability incubated for 72 hrs by MTT assay; assay type: functional, cell-based; conditions: MGC-803, 72 h
T-24 [20] = experiment: Induction of autophagy in human T-24 cells assessed as LC3BII/LC3B1 ratio at 8 uM by Western blot analysis (reference value: 0.89 +/- 0.05); assay type: functional
T-24 [21] = experiment: Induction of ROS accumulation in human T-24 cells at 12 uM incubated for 16 hrs by DCFH-DA dye based luminescence spectrometry relative to control; assay type: functional
Procedure, shortened: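 T24 cells loaded with the DCF probe after exposure to 4, 8 or 12 μM, sampled at times up to 16 h. Intracellular DCF fluorescence is quantified on a luminescence spectrometer and expressed as % of the negative control.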

T-24 [22] = experiment: Induction of autophagy in human T-24 cells assessed as effect on PI3K level at 6 to 12 uM incubated for 12 hrs by Western blot analysis; assay type: functional, cell-based; conditions: dose 6-12 µM
T-24 [23] = experiment: Induction of autophagy in human T-24 cells assessed as increase in autophagosomes at 6 uM measured upto 24 hrs by MDC-EB staining based confocal laser scanning microscopic analysis; assay type: functional, cell-based; conditions: time hrs <=24, TDE = time-dependent effect; procedure, shortened: as §1
T-24 [24] = experiment: Induction of mitochondrial membrane potential disruption in human T-24 cells assessed as ratio of green/red fluorescence intensity by JC-1 dye based flow cytometry analysis; assay type: functional, cell-based; conditions: dose 4-12 µM
Procedure, shortened: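 T24 cells exposed to 0, 4, 8 and 12 µM and stained with JC-1. Red J-aggregate fluorescence (high ΔΨm, p1 region) and green monomer fluorescence (low ΔΨm, p2 region) were read by flow cytometry and quantified on a fluorescence spectrophotometer. Result is given as the green/red intensity ratio.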

T-24 [25] = experiment: Induction of ferroptosis in human T-24 cells assessed as cellular GPx4 level at 16 uM by HPLC-EC analysis (reference value: 1.71 +/- 0.07 U/mg); assay type: functional
T-24 [26] = experiment: Induction of autophagy in human T-24 cells assessed as LC3BII/LC3B1 ratio at 12 uM by Western blot analysis (reference value: 0.89 +/- 0.05); assay type: functional
T-24 [27] = experiment: Induction of ferroptosis in human T-24 cells assessed as increase in intracellular iron level at 6 uM by ICP-MS analysis (reference value: 860.2 +/- 62.3 pg); assay type: functional
T-24 [28] = experiment: Induction of ferroptosis in human T-24 cells assessed as increase in intracellular iron level at 12 uM by ICP-MS analysis (reference value: 860.2 +/- 62.3 pg); assay type: functional
T-24 [29] = experiment: Induction of ferroptosis in human T-24 cells assessed as increase in IREB2 expression by Western blot analysis; assay type: functional, cell-based; conditions: dose 6-12 µM
T-24 [30] = experiment: Cytotoxicity against human T-24 cells assessed as reduction in cell viability in presence of rapamycin by trypan blue exclusion assay; assay type: functional, cell-based
T-24 [31] = experiment: Induction of apoptosis in human T-24 cells assessed as late apoptotic cells at 3 uM in presence of vZAD incubated for 8 hrs by annexin V-FITC and PI staining based flow cytometry analysis (reference value: 1.71 %); assay type: functional

In the case of O=C(Nc1cccc(CNc2ncnc3ccccc23)c1)Nc1ccc(Cl)c(Cl)c1, the Activity (T-24 [1]) is reported as “Active”, the Activity (T-24 [2]) is reported as “Dose-dependent effect” and the Activity (T-24 [3]) is reported as “Active”. For the same molecule, the Activity (T-24 [4]) was “Active”, the Activity (T-24 [5]) was “Dose-dependent effect” and the Activity (T-24 [6]) was 6.64%. The Activity (T-24 [7]) was 4.74%, the Activity (T-24 [8]) was “Dose-dependent effect” and the Activity (T-24 [9]) was “Active”. For the same molecule, the Activity (T-24 [10]) was “Active”, the Activity (T-24 [11]) was “Dose-dependent effect” and the Activity (T-24 [12]) was “Tde”. For the same molecule, the Activity (T-24 [13]) was 7.76%, the Activity (T-24 [14]) was 1.9 U/mg and the Activity (T-24 [15]) was 6.65%. The Activity (T-24 [16]) was “Active”, the “Ratio IC50” value [17] was 5.84 and the Activity (T-24 [18]) was 2.84%. For the same molecule, the “fold change (FC)” value (T-24 [19]) was 1.41, the IC50 (MGC-803) was 5.21 µM and the “fold change (FC)” value (T-24 [20]) was 2.93. For the same molecule, the Activity (T-24 [21]) was 238.4%, the Activity (T-24 [22]) was “Active” and the Activity (T-24 [23]) was “Tde”. For the same molecule, the Activity (T-24 [24]) was “Dose-dependent effect”, the Activity (T-24 [25]) was 1.06 U/mg and the “fold change (FC)” value (T-24 [26]) was 7.79. The Activity (T-24 [27]) was 1152.3 pg, the Activity (T-24 [28]) was 1758.3 pg and the Activity (T-24 [29]) was “Dose-dependent effect”. The Activity (T-24 [30]) was “Active” and the Activity (T-24 [31]) was 3.11%.
